S100A4 inh HTS – inhibitors of human S100A4 binding to myosin IIA peptide. P26447. S100A4/TAMRA-MyoIIA peptide fluorescence polarization. inhibition, % at 10.7 µM. 0.14% of 360,000 active. AID 652163;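 active = mean inhibition of at least 70% across replicates, with every replicate also reaching that level; inconclusive = mean inhibition reaches 70% but some replicates fall short; inactive = mean inhibition below 70%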
Target sequence (P26447 whole entry, looked up): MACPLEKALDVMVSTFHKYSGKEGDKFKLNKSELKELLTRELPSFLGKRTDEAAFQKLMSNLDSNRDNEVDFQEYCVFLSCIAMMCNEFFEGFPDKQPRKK
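Compound dosing: one dose per compound; test system: human S100A4 monomer with TAMRA-labelled myosin IIA peptide; probe or stimulus: TAMRA-labelled myosin IIA heavy-chain peptide probe, 5 nM; medium: HEPES buffer with Ca2+, pH 7.2; schedule: 5 min incubation before reading; benchmarks: neutral control DMSO, positive control TFP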
DENV2 CPE – inhibitors of DENV2 cytopathic effect; DENV2-infected cells, cytopathic effect rescue, plate reader; CPE inhibition, % at 9.99 µM; 1.7% of 350,000 active; AID 651640; in the data active = CPE inhibition above about 20%, passing the limit was not always enough; inconclusive = no clear call, values can overlap the other calls; tested in BHK-21 cells;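 also: 0% = median of neutral control wells and 100% = median of positive control wells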
PfHsp90 yeast 2 – growth inhibition of yeast expressing Plasmodium Hsp90 | S. cerevisiae expressing PfHsp90, BacTiter-Glo ATP, 48 h; yeast lacking PDR1 and PDR3 efflux regulators | inhibition, % at 9.4 µM | 0.32% of 310,000 active | AID 504621;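 active = every replicate shows inhibition above about 80%, whatever the replicate mean, limit read from the data; inconclusive = mean inhibition reaches the set limit but some replicate falls short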;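 also: 0% = DMSO neutral controls and 100% = 20 µM radicicol positive controls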
AF4-AF9 inh – blocks AF4 peptide binding to human AF9; P42568; AlphaScreen, biotin-AF4 peptide binding to FLAG-AF9; inhibition, % at 10 µM; 0.47% of 350,000 active; AID 651704;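 active = every replicate reaching a set inhibition limit, whatever the replicate mean, cut at about 25% in these data; inconclusive = mean inhibition reaches that limit but some replicates miss it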;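 also: 0% = plate neutral control median and 100% = total signal loss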
Target sequence (P42568 whole entry, looked up): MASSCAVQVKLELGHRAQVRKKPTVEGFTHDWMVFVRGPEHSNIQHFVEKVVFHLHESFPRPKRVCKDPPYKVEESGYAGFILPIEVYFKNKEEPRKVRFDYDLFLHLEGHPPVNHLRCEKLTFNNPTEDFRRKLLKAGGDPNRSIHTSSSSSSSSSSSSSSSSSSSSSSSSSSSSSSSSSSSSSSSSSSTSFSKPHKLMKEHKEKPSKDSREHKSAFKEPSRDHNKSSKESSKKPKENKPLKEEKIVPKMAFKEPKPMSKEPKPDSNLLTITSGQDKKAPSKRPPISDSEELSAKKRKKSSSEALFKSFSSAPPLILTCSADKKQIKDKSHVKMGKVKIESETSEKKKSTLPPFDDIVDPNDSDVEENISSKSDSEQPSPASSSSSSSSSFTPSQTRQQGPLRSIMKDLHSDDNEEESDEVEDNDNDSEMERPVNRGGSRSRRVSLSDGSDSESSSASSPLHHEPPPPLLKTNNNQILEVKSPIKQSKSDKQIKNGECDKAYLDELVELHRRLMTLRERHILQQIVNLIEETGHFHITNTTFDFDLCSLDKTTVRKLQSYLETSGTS
rRNA inh HTS – inhibits bacterial ribosomal RNA function over humanized ribosomes; E. coli WT GFP vs humanized-ribosome RFP mutants, fluorescence, 24 h; hits give low values; DMSO median 0, no signal -100; GFP signal change (wild-type ribosome), % (concentration not given with the values); 1.6% of 350,000 active; AID 720706;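 active = significant combined selectivity score with lowered wild-type GFP, culture density cut under 30%, mutant RFP and density less affected; inactive = any of these conditions unmet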
Cneo AK release – causes C. neoformans cell lysis. adenylate kinase release luminescence, 4 h; normalised: neutral wells 0, clomiphene wells 100. lysis activity, % at 15 µM. 0.2% of 360,000 active;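 active = mean lysis activity across replicates of at least 80%, whatever share of replicates individually reach that level; inactive = mean lysis activity below 80%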
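Test system: log-phase Cryptococcus neoformans yeast cells; Quantity: yeast cell density of 5 × 10^6 cells/mL; Buffer or medium: YPD; Doses: single compound concentration per well; Timing: 4 h at 37 °C static, read 1 h later; Measured by: AK luminescence; Read-out basis: lysis from increased AK signal; Control set: Clomiphene as positive control.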
The depositor's hits bear a star; ? = inconclusive; nt = not tested or not shown; ! = a repeat was not active. Shown are actives, neighbours in structure and some others; about 3.2% of the full set was active somewhere.

SMILES	S100A4 inh HTS	DENV2 CPE	PfHsp90 yeast 2	AF4-AF9 inh	rRNA inh HTS	Cneo AK release
COc1ccc(OCCn2c(N)nc3ccccc32)cc1	-20	0	11	5	-23	3
Cc1ccc(S(=O)(=O)N(C)C[C@H]2Oc3ncc(-c4ccccc4)cc3C(=O)N([C@H](C)CO)C[C@H]2C)cc1	3	2	nt	-9	-6	-2
COc1ccc(C(c2sc3ncnn3c2O)N2CC(C)OC(C)C2)cc1OC (configuration not stated)	-4	75*	-3	-1	1	-2
COC(=O)c1ccc(-n2nnnc2SC)cc1	nt	nt	-4	nt	nt	-1
COCC(=O)N(C)C[C@H]1Oc2ncc(-c3ccc(C#N)cc3)cc2C(=O)N([C@H](C)CO)C[C@@H]1C	nt	nt	nt	-4	-1	nt
Cc1cccc(NC(=S)NC(C)CCc2ccccc2)c1 (configuration not stated)	-3	45*	-19	-15	-26	6
C[C@H]1CN([C@@H](C)CO)S(=O)(=O)c2ccc(-c3ccccc3)cc2O[C@@H]1CN(C)C(=O)C1CCCCC1	28	-10	nt	5	-8	5
C[C@H]1CN([C@@H](C)CO)S(=O)(=O)c2ccc(-c3cccc(C(=O)N(C)C)c3)cc2O[C@H]1CN(C)C	9	-4	nt	-1	-2	6
COc1ccccc1-c1ccc2n(c1=O)C[C@@H]1[C@@H](CO)[C@H](C(=O)N(C)C)N(C(=O)c3cccnc3)[C@H]21	15	-7	nt	-6	1	-5
O=C(COC(=O)c1ccc2c(c1)OCO2)NC1CCCCC1	7	21*	nt	0	nt	0
O=S(=O)(c1ccc(F)cc1)N1C[C@H]2[C@@H](c3ccccc31)[C@H](CO)N2Cc1ccccc1Cl	100*	10	nt	4	-13	3
N#C[C@H]1[C@@H](c2ccccc2-c2ccccc2F)[C@H](CO)N1C(=O)C1CC1	0	26*	nt	-1	1	nt
Clc1ccc(/C=C\c2nccc3c2[nH]c2ccccc23)cc1	0	-3	-13	-8	-25*	nt
CN(C)c1ccc(C=c2c3cc([N+](=O)[O-])ccc3n3c2cc(-c2ccccc2)[n+]3C)cc1	98*	?	19	55*	-5	nt
C[C@@H]1CN([C@H](C)CO)C(=O)Cc2cc(NC(=O)NC3CCCCC3)ccc2O[C@@H]1CN(C)Cc1ccc(C(F)(F)F)cc1	4	0	nt	-1	0	-4
C[C@@H]1CN([C@H](C)CO)C(=O)c2cccc(NS(=O)(=O)c3ccc(Cl)cc3)c2O[C@@H]1CN(C)S(=O)(=O)c1cccs1	-9	76*	nt	2	-8	-2
C[C@H](CO)N1C[C@H](C)[C@@H](CN(C)C(=O)Nc2ccc(F)cc2)Oc2ncc(C#Cc3ccc(F)cc3)cc2C1=O	7	4	nt	0	-4	5
CC(C)Cn1c(N)c(C(=O)COC(=O)c2cccc(Cl)c2)c(=O)n(C)c1=O	-1	2	8	-2	-28*	nt
CC(c1cccs1)N(Cc1ccco1)C(=S)Nc1ccccc1Cl (configuration not stated)	2	10	-28	-4	-20*	0
O=C(Cc1ccccc1)N/N=C/c1cc(Br)cc(Cl)c1O	1	1	9	-1	19	nt
C[C@H]1CN([C@@H](C)CO)C(=O)CCCn2cc(nn2)CO[C@@H]1CN(C)C(=O)Nc1ccc(F)cc1	2	44*!	nt	1	3	-2
O=[N+]([O-])c1cccc(SSc2cccc([N+](=O)[O-])c2)c1	-3	1	110*	-3	nt	6
C[C@H](CO)N1C[C@H](C)[C@H](CN(C)C(=O)NC2CCCC2)Oc2ncc(/C=C/c3ccccc3)cc2C1=O	-2	2	nt	2	-1	9
COc1ccc(S(=O)(=O)N2CCC3(CC2)CN(C(=O)CN(C)C)[C@H](CO)c2c3c3ccc(OC)cc3n2C)cc1	7	14	nt	33*	-3	nt
CCN(C(=O)COC(=O)c1cc2c(s1)CCCCC2)C1CCS(=O)(=O)C1 (configuration not stated)	2	60*	-7	0	11	0
SMILES	S100A4 inh HTS	DENV2 CPE	PfHsp90 yeast 2	AF4-AF9 inh	rRNA inh HTS	Cneo AK release
O=C(N[C@H]1CC[C@H](CCNS(=O)(=O)c2ccc(F)cc2)O[C@H]1CO)c1ccccn1	8	2	nt	2	2	1
Cc1noc(C)c1S(=O)(=O)N(C)C[C@@H]1Oc2ccc(NS(=O)(=O)c3ccc(F)cc3)cc2C(=O)N([C@@H](C)CO)C[C@@H]1C	nt	nt	nt	nt	-1	nt
O=C(Nc1cccc(Cl)c1)c1ccccc1	1	28*	-5	-2	6	-3
O=C(O)c1ccc(COc2ccc3c(c2)CCC3)cc1	-3	6	-17	1	-15	-1
COCC#Cc1ccc2c(c1)O[C@H](CN(C)CC1CCOCC1)[C@H](C)CN([C@H](C)CO)S2(=O)=O	4	-9	nt	-9	4	5
C[C@@H]1CN([C@H](C)CO)C(=O)CCCn2cc(nn2)CO[C@H]1CN(C)C(=O)Nc1ccccc1C(F)(F)F	-1	48*!	nt	0	-2	-3
CC(=NNC(=S)N1CCCCC1)c1cccc(C)n1	?	0	0	-1	22	nt
COc1ccc(S(=O)(=O)N(C)C[C@H]2Oc3ccc(NC(=O)NC4CCCCC4)cc3CC(=O)N([C@H](C)CO)C[C@@H]2C)cc1	4	16	nt	1	-3	-3
CC(=O)N1[C@H](CO)[C@H](c2ccccc2)[C@H]1CNC(=O)c1ccncc1	-15	21*	nt	-3	3	nt
C[C@H]1CN([C@@H](C)CO)C(=O)c2ccccc2-c2ccccc2CO[C@@H]1CN(C)S(=O)(=O)c1ccc(F)cc1	-2	2	nt	-4	6	-3
CS(=O)(=O)Nc1ccccc1C(=O)OCC(=O)N1CCC(c2ccccc2)=N1	-1	-10	-3	3	-32*	0
Cc1cccc(C)c1NC(=O)CN(C)C(C)C(=O)Nc1ccccc1-c1ccccc1 (configuration not stated)	2	6	0	1	-25*	3
Cc1noc(C)c1NC(=O)NCC[C@H]1CC[C@H](NC(=O)Cc2cccnc2)[C@@H](CO)O1	-4	3	nt	4	2	4
COCC(=O)N1CC2(C1)CN(C(=O)Nc1ccccc1F)[C@H](CO)c1c2c2ccc(OC)cc2n1C	nt	nt	nt	nt	-3	nt
C[C@@H]1CN([C@@H](C)CO)C(=O)c2cc(NS(=O)(=O)c3ccc(F)cc3)ccc2O[C@@H](C)CCCCO[C@H]1CN(C)C(=O)Nc1ccccc1	nt	6	nt	nt	-6	1
CN1CCN(c2cc(-c3cc(O)c4ncccc4c3)ccn2)CC1	-5	-5	nt	84*	-33	0
COc1ccccc1NC(=O)Nc1sccc1-c1nc2ccccc2s1	-8	17	nt	4	-19	1
CCCNC(=O)C[C@H]1CC[C@@H]2[C@H](COc3ccc(NC(=O)c4cccc(C(F)(F)F)c4)cc3C(=O)N2C)O1	nt	nt	nt	1	-2	nt
